Results published in ChEMBL document CHEMBL4196221, “Improved Total Synthesis and Biological Evaluation of Coibamide A Analogues” (J Med Chem, 2018).
The source made the active and inactive calls. The rule behind the calls is not given here. Bridge positions count the residues as written; N and C are the ends. Square brackets hold non-standard residues; d marks the D form. Peptide text beside a SMILES is read from it. * marks the point of attachment. NMe2Val = CC(C)[C@@H](C(=O)*)N(C)C; NMeI = CC[C@H](C)[C@H](NC)C(=O)O; NMeT = CN[C@H](C(=O)O)[C@@H](C)O; NMeL = CN[C@@H](CC(C)C)C(=O)O; dHiv = CC(C)[C@@H](O)C(=O)O; NMeA = CN[C@@H](C)C(=O)O; dNMeA = CN[C@H](C)C(=O)O

Key:
MDA-MB-231 [1] = test: Growth inhibition of human MDA-MB-231 cells incubated for 72 hrs by MTT assay; assay type: functional; conditions: MDA-MB-231, 72 h
Method in brief: (§1)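 Cells seeded in 96-well plates; after 12 h, fresh medium with a concentration gradient of compound or DMSO vehicle added, then 72 h incubation. MTT added (final 0.5 mg/mL) for 4 h, medium removed, formazan dissolved in DMSO, shaken 2 min, 30 min at 37 °C, absorbance read at 490 nm. Inhibition % = [1 − OD(compound)/OD(control)] × 100; GI50 = 50% reduction versus control; three independent experiments.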

A549 = test: Growth inhibition of human A549 cells incubated for 72 hrs by MTT assay; assay type: functional; conditions: A549, 72 h; method in brief: as §1
PANC-1 = test: Growth inhibition of human PANC1 cells incubated for 72 hrs by MTT assay; assay type: functional; conditions: PANC-1, 72 h; method in brief: as §1
MDA-MB-231 [2] = test: Antitumor activity against human MDA-MB-231 cells xenografted in Balb/c nude mouse assessed as reduction in tumor size at 0.3 mg/kg, sc dosed every 2 days for total of 11 compound injections measured on day 9 onwards; assay type: functional, organism-based
Method in brief: (§2)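 Balb/c nude mice given 1 ×10^7 MDA-MB-231 cells subcutaneously in right flank; at tumor size ∼100 mm3 (L × W × 1/2W), peritumoral subcutaneous injection every 2 days, vehicle equal volume 20% DMSO/80% sterile saline. Tumor size and body weight measured before each injection; after 11 injections mice sacrificed and tumors weighed. n = 7 treated, 4 vehicle; one-way ANOVA.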

MDA-MB-231 [3] = test: Antitumor activity against human MDA-MB-231 cells xenografted in Balb/c nude mouse assessed as reduction in tumor mass at 0.3 mg/kg, sc dosed every 2 days for total of 11 compound injections; assay type: functional; method in brief: as §2
Mus musculus [4] = test: Toxicity in Balb/c nude mouse xenografted with human MDA-MB-231 cells assessed as induction of body weight loss at 0.3 mg/kg, sc dosed every 2 days for total of 11 compound injections; assay type: organism-based; conditions: in vivo, 48 h; method in brief: as §2
Mus musculus [5] = test: Toxicity in Balb/c nude mouse xenografted with human MDA-MB-231 cells assessed as induction of side effect at 0.3 mg/kg, sc dosed every 2 days for total of 11 compound injections; assay type: organism-based; conditions: in vivo, 48 h; method in brief: as §2

SMILES | GI50 (MDA-MB-231 [1]) [nM] | GI50 (A549) [nM] | GI50 (PANC-1) [nM] | Activity (MDA-MB-231 [2]) | fold change (FC) (MDA-MB-231 [3]) | Activity (Mus musculus [4]) | Activity (Mus musculus [5])
CC[C@H](C)[C@H]1C(=O)N[C@@H](C)C(=O)N(C)[C@@H](CC(C)C)C(=O)N[C@@H](Cc2ccc(OC)cc2)C(=O)N(C)[C@@H](C)C(=O)O[C@H](C)[C@H](N(C)C(=O)[C@H](CC(C)C)N(C)C(=O)[C@H](COC)N(C)C(=O)[C@H](OC(=O)[C@H](C(C)C)N(C)C)C(C)C)C(=O)N(C)[C@@H](COC)C(=O)N1C | 7520 | 20100 | 12400 | – | – | – | –
CC[C@H](C)[C@H]1C(=O)N[C@@H](C)C(=O)N(C)[C@@H](CC(C)C)C(=O)N[C@@H](Cc2ccc(OC)cc2)C(=O)N(C)[C@H](C)C(=O)O[C@H](C)[C@H](N(C)C(=O)[C@H](CC(C)C)N(C)C(=O)[C@H](COC)N(C)C(=O)[C@H](OC(=O)[C@H](C(C)C)N(C)C)C(C)C)C(=O)N(C)[C@@H](COC)C(=O)N1C | 5 | 5.4 | 3.1 | – | – | – | –
CC[C@H](C)[C@H]1C(=O)N[C@@H](C)C(=O)N(C)[C@@H](CC(C)C)C(=O)N[C@@H](Cc2ccc(OC)cc2)C(=O)N(C)[C@@H](C)C(=O)O[C@H](C)[C@H](N(C)C(=O)[C@H](CC(C)C)N(C)C(=O)[C@H](COC)N(C)C(=O)[C@@H](OC(=O)[C@H](C(C)C)N(C)C)C(C)C)C(=O)N(C)[C@@H](COC)C(=O)N1C | > 16000 | 22800 | – | – | – | – | –
CC[C@H](C)[C@H]1C(=O)N[C@@H](C)C(=O)N(C)[C@@H](CC(C)C)C(=O)N[C@@H](Cc2ccc(OC)cc2)C(=O)N(C)[C@H](C)C(=O)O[C@H](C)[C@H](N(C)C(=O)[C@H](CC(C)C)N(C)C(=O)[C@H](C)N(C)C(=O)[C@H](OC(=O)[C@H](C(C)C)N(C)C)C(C)C)C(=O)N(C)[C@@H](C)C(=O)N1C (NMe2Val-[dHiv][NMeA][NMeL][NMeT][NMeA][NMeI]A[NMeL]Y(Me)[dNMeA]; ester 4-C) | 5.1 | 7.3 | 7 | Active | 2 | Non-Toxic | Non-Toxic
CC[C@H](C)[C@H]1C(=O)N[C@@H](C)C(=O)N(C)[C@@H](CC(C)C)C(=O)N[C@@H](Cc2ccc(OC)cc2)C(=O)N(C)[C@H](C)C(=O)O[C@H](C)[C@H](N(C)C(=O)[C@H](CC(C)C)N(C)C(=O)[C@H](COC)N(C)C(=O)[C@@H](OC(=O)[C@H](C(C)C)N(C)C)C(C)C)C(=O)N(C)[C@@H](COC)C(=O)N1C | 545 | 19 | – | – | – | – | –
CC[C@H](C)[C@H]1C(=O)N[C@@H](C)C(=O)N(C)[C@@H](CC(C)C)C(=O)N[C@@H](Cc2ccc(OC)cc2)C(=O)N(C)[C@H](C)C(=O)O[C@H](C)[C@H](N(C)C(=O)[C@H](CC(C)C)N(C)C(=O)[C@H](C)N(C)C(=O)[C@H](OC(=O)[C@H](C(C)C)N(C)C(=O)CCNC(=O)OC(C)(C)C)C(C)C)C(=O)N(C)[C@@H](C)C(=O)N1C | 239 | 443 | 415 | – | – | – | –
CC[C@H](C)[C@H]1C(=O)N[C@@H](C)C(=O)N(C)[C@@H](CC(C)C)C(=O)N[C@@H](Cc2ccc(OC)cc2)C(=O)N(C)[C@H](C)C(=O)O[C@H](C)[C@H](N(C)C(=O)[C@H](CC(C)C)N(C)C(=O)[C@H](C)N(C)C(=O)[C@H](OC(=O)[C@@H](NC)C(C)C)C(C)C)C(=O)N(C)[C@@H](C)C(=O)N1C | 236 | 360 | 204 | – | – | – | –
CC[C@H](C)[C@H]1C(=O)N[C@@H](C)C(=O)N(C)[C@@H](CC(C)C)C(=O)N[C@@H](Cc2ccc(OC)cc2)C(=O)N(C)[C@H](C)C(=O)O[C@H](C)[C@H](N(C)C(=O)[C@H](CC(C)C)N(C)C(=O)[C@@H](COC)N(C)C(=O)[C@@H](OC(=O)[C@H](C(C)C)N(C)C)C(C)C)C(=O)N(C)[C@@H](COC)C(=O)N1C | 2660 | 2000 | 1910 | – | – | – | –
CC[C@H](C)[C@H]1C(=O)N[C@@H](C)C(=O)N(C)[C@@H](CC(C)C)C(=O)N[C@@H](Cc2ccc(O)cc2)C(=O)N(C)[C@H](C)C(=O)O[C@H](C)[C@H](N(C)C(=O)[C@H](CC(C)C)N(C)C(=O)[C@H](COC)N(C)C(=O)[C@H](OC(=O)[C@H](C(C)C)N(C)C)C(C)C)C(=O)N(C)[C@@H](COC)C(=O)N1C | 183 | 222 | 277 | – | – | – | –
CC[C@H](C)[C@H]1C(=O)N[C@@H](C)C(=O)N(C)[C@@H](CC(C)C)C(=O)N[C@@H](Cc2ccc(OC)cc2)C(=O)N(C)[C@H](C)C(=O)O[C@H](C)[C@H](N(C)C(=O)[C@H](CC(C)C)N(C)C(=O)[C@H](C)N(C)C(=O)[C@H](OC(=O)[C@H](C(C)C)N(C)C(=O)CCN)C(C)C)C(=O)N(C)[C@@H](C)C(=O)N1C | > 16000 | – | – | – | – | – | –
CC[C@H](C)[C@H]1C(=O)N[C@@H](C)C(=O)N(C)[C@@H](CC(C)C)C(=O)N[C@@H](Cc2ccc(OC)cc2)C(=O)N(C)[C@H](C)C(=O)O[C@H](C)[C@H](N(C)C(=O)[C@H](CC(C)C)NC)C(=O)N(C)[C@@H](C)C(=O)N1C | > 16000 | – | – | – | – | – | –
CCCCCCCCCC(=O)N(C)[C@@H](CC(C)C)C(=O)N(C)[C@@H]1C(=O)N(C)[C@@H](C)C(=O)N(C)[C@@H]([C@@H](C)CC)C(=O)N[C@@H](C)C(=O)N(C)[C@@H](CC(C)C)C(=O)N[C@@H](Cc2ccc(OC)cc2)C(=O)N(C)[C@H](C)C(=O)O[C@@H]1C | 470 | 733 | 828 | – | – | – | –
CC[C@H](C)[C@H]1C(=O)N[C@@H](C)C(=O)N(C)[C@@H](CC(C)C)C(=O)N[C@@H](Cc2ccc(OC)cc2)C(=O)N(C)[C@H](C)C(=O)O[C@H](C)[C@H](N(C)C(=O)[C@H](CC(C)C)N(C)C(=O)[C@H](CCCCNC(=O)OC(C)(C)C)N(C)C(=O)[C@H](OC(=O)[C@H](C(C)C)N(C)C)C(C)C)C(=O)N(C)[C@@H](C)C(=O)N1C | 61.6 | 81.7 | 124 | – | – | – | –
CC[C@H](C)[C@H]1C(=O)N[C@@H](C)C(=O)N(C)[C@@H](CC(C)C)C(=O)N[C@@H](Cc2ccc(OC)cc2)C(=O)N(C)[C@H](C)C(=O)O[C@H](C)[C@H](N(C)C(=O)[C@H](CC(C)C)N(C)C(=O)[C@H](C)N(C)C(=O)[C@@H](C(C)C)N(C)C(=O)[C@H](C(C)C)N(C)C)C(=O)N(C)[C@@H](C)C(=O)N1C | 415 | 511 | 723 | – | – | – | –
CC[C@H](C)[C@H]1C(=O)N[C@@H](C)C(=O)N(C)[C@@H](CC(C)C)C(=O)N[C@@H](Cc2ccc(OC)cc2)C(=O)N(C)[C@H](C)C(=O)O[C@H](C)[C@H](N(C)C(=O)[C@H](CC(C)C)N(C)C(=O)[C@H](COC)N(C)C(=O)[C@H](NC(=O)[C@H](C(C)C)N(C)C)C(C)C)C(=O)N(C)[C@@H](COC)C(=O)N1C | 450 | 473 | 601 | – | – | – | –
CC[C@H](C)[C@H]1C(=O)N[C@@H](C)C(=O)N(C)[C@@H](CC(C)C)C(=O)N[C@@H](Cc2ccc(OC)cc2)C(=O)N(C)[C@H](C)C(=O)O[C@H](C)[C@H](N(C)C(=O)[C@H](CC(C)C)N(C)C(=O)[C@H](CO)N(C)C(=O)[C@H](OC(=O)[C@H](C(C)C)N(C)C)C(C)C)C(=O)N(C)[C@@H](COC(C)(C)C)C(=O)N1C | 20.8 | 194 | 46.3 | – | – | – | –
CC[C@H](C)[C@H]1C(=O)N[C@@H](C)C(=O)N(C)[C@@H](CC(C)C)C(=O)N[C@@H](Cc2ccc(OC)cc2)C(=O)N(C)[C@H](C)C(=O)O[C@H](C)[C@@H](N(C)C(=O)[C@H](CC(C)C)N(C)C(=O)[C@H](COC)N(C)C(=O)[C@@H](OC(=O)[C@H](C(C)C)N(C)C)C(C)C)C(=O)N(C)[C@@H](COC)C(=O)N1C | 10800 | – | – | – | – | – | –
CC[C@H](C)[C@H]1C(=O)N[C@@H](C)C(=O)N(C)[C@@H](CC(C)C)C(=O)N[C@@H](Cc2ccc(OC)cc2)C(=O)N(C)[C@H](C)C(=O)O[C@H](C)[C@H](N(C)C(=O)[C@H](CC(C)C)N(C)C(=O)[C@H](COC(C)(C)C)N(C)C(=O)[C@H](OC(=O)[C@H](C(C)C)N(C)C)C(C)C)C(=O)N(C)[C@@H](C)C(=O)N1C | 5.3 | 12.4 | 32.9 | – | – | – | –
CC[C@H](C)[C@H]1C(=O)N[C@@H](C)C(=O)N(C)[C@@H](CC(C)C)C(=O)N[C@@H](Cc2ccc(OC)cc2)C(=O)N(C)[C@H](C)C(=O)O[C@H](C)[C@H](N(C)C(=O)[C@H](CC(C)C)N(C)C(=O)[C@H](CO)N(C)C(=O)[C@H](OC(=O)[C@H](C(C)C)N(C)C)C(C)C)C(=O)N(C)[C@@H](CO)C(=O)N1C | 2060 | – | 2180 | – | – | – | –
